# Assay outcomes from PubChem.
# CRFR2-BP ag = agonists of human CRF-binding protein/CRF-R2 receptor complex | 0.46% of 350,000 active | activation, % at 13.2 µM | HEK293 CRF-R2/CRF-BP, calcium dye fluorescence (FLIPR); percent of saturating CRF peptide response;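 active means activation of at least 50%, plus an integration ratio under a set limit after plate pattern correction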
# NRP1-CendR mod = NRP-1/CendR interaction modulation | FAM-RPARPAR peptide binding to NRP-1, fluorescence polarization | inhibition, % at 25 µM | 0.85% of 360,000 active | AID 602438;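 active means inhibition or corrected inhibition above about 18%, plus a signal ratio from 0.5 to 1.5, limit read from the data, passing the limit was not always enough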
# Target sequence (O14786 whole entry, looked up): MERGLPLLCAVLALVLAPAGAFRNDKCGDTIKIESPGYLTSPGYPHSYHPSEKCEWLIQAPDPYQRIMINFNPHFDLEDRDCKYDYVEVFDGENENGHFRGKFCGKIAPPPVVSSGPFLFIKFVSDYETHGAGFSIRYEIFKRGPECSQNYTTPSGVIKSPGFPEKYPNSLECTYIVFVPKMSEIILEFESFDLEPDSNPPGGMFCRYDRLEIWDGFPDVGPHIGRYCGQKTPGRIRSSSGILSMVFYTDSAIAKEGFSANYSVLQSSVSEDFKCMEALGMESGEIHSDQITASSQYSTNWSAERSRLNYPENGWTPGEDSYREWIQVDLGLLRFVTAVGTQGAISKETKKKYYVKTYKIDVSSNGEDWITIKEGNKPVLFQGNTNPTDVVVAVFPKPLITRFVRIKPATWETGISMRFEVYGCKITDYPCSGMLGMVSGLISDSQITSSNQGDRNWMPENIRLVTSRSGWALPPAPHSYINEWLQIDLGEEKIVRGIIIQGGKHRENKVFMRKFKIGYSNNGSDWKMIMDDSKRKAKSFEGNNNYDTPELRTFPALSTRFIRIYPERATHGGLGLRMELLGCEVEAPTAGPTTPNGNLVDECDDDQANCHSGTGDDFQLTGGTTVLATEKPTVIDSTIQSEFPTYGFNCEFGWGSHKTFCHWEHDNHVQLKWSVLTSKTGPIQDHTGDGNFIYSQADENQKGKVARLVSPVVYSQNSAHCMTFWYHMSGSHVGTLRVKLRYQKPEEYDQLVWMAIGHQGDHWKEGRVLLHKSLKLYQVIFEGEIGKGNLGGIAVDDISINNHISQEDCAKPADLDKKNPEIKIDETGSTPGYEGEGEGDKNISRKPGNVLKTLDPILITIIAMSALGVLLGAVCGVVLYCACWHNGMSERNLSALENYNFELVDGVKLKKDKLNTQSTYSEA
# DDE Tn6 FP inh = DD(E)-Tn6 binding inhibition, primary FP screen. P02675. Fibrin DD(E) TRITC-Tn6 fluorescence polarization displacement. inhibition, % at 8.3 µM. 0.21% of 370,000 active;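 active means inhibition above a per-campaign cutoff: mean of compounds within control limits plus 3 SD, cut at about 15% in these data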
# proKLK7 act = proKLK7 (human) activation, primary screen; purified proKLK7, EDANS-DABCYL substrate fluorescence; 100% is mature enzyme control, 0% vehicle; activation, % at 7 µM; 0.9% of 370,000 active;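 active means activation above the mean of all tested compounds plus 3 SD, computed per campaign excluding outliers beyond control limits, cut at about 13% in these data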
# CRFR2-BP antag = antagonists of CRF-binding protein/CRF-R2 receptor complex; HEK293 CRF-R2/CRF-BP, CRF-induced calcium fluorescence; inhibition, % at 11.8 µM; 0.59% of 350,000 active;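 active means inhibition of the ligand-induced calcium signal above about 50% at the single tested concentration, limit read from the data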
# DDE Tn7 FP inh = inhibitors of Tn7 peptide binding to human fibrin DD(E); inhibition, % at 8.3 µM; FP displacement of FITC-Tn7 peptide from fibrin DD(E); 0% = median of compound wells per plate; P02675; AID 720508; 0.13% of 370,000 active;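 active means inhibition above the mean of compounds falling within the control limits plus 3 SD of them, cut at about 14% in these data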
#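 System: human fibrin DD(E); quantity: Fibrin-DD(E) at 2 µM final; also added: fluorescent Tn7 probe at 0.1 µM; compound dosing: single nominal test concentration of 8.3 µM per compound; schedule: 10 min preincubation, 3 h with tracer, room temperature; detection: fluorescence polarization of the labelled Tn7 tracer; repeats: one replicate per compound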
# Hits are given with their value; . = inactive; / = no result shown. Compounds with a hit are over-represented: about 2.9% of the library has one in this group of screens.
SMILES,CRFR2-BP ag,NRP1-CendR mod,DDE Tn6 FP inh,proKLK7 act,CRFR2-BP antag,DDE Tn7 FP inh
COc1cccc(/C=C2\CC3(OC(=O)c4cccc(F)c4)CCCN2C3)c1 (stereo not drawn),/,/,.,.,/,.
CCOC(=O)/C(=C/C=C1\Sc2ccccc2N1CC)C(C)=O,238,.,/,/,.,/
CSc1cccc(NC(=S)NN/C(=N/S(=O)(=O)c2ccccc2)N2CCCC2)c1,/,/,.,.,/,.
CC(C)CCn1c(Oc2ccc(Cl)cc2)nc2c1c(=O)n(C)c(=O)n2C,.,26,.,.,.,.
O=C(c1cccc(N2C(=O)c3ccccc3C2=O)c1)N1CCCCCC1,.,.,.,.,.,.
CCN(CCn1cccn1)C(=O)CCc1nnc(Cc2c[nH]c3ccccc23)o1,.,21,.,.,.,.
CC(=O)Nc1cccc(N/C(N)=N/c2nc(C)cc(C)n2)c1,.,.,.,.,.,.
CCC(=O)OCCCN1CCC2(CCC(c3ccccc3)CC2)C1=O (stereo not drawn),/,/,.,.,/,.
Cc1ccc(C(=O)N/C(=C\c2cn(C)c3ccccc23)C(=O)NCCCN2CCOCC2)cc1,.,.,.,.,101,.
CCN(CC)C(=O)CC[C@H]1CC[C@]2(CCCN(C(=O)c3ccc4ccccc4n3)C2)O1,/,/,.,.,/,.
Cc1ccc(-c2cc(C#N)c3n(c2=O)CCC3)cc1,/,/,.,.,/,.
CC(C)[C@H](CO)Nc1nc(NCc2ccc(S(N)(=O)=O)cc2)c2ncn(C(C)C)c2n1,.,.,.,.,.,.
CN(C(=O)[C@H]1O[C@@H](n2cnc(C(N)=O)n2)[C@H](O)[C@@H]1O)c1ccccc1,/,/,.,.,/,.
CCOc1ccc(N=c2scc(-c3ccc(OC)cc3)n2CCO)cc1,.,.,.,.,80,.
CCCCN(C(=O)NC(=O)Nc1cc(C)ccc1C)S(C)(=O)=O,.,.,.,.,.,.
Cc1ccc(-n2c(O)c(C=Nc3ccccc3-c3n[nH]c(=S)[nH]c3=O)c3ccccc3c2=O)c(C)c1,.,.,.,.,53,.
COc1cc(C(=O)NCc2ccccc2)cc(Br)c1OC,.,21.3,.,.,.,.
CN(c1ccccc1)S(=O)(=O)c1cccc(NC(=O)c2ccncc2)c1,.,.,.,.,.,.
O=C(C=Cc1ccccc1)c1ccc([N+](=O)[O-])cc1,.,17.6,.,.,.,.
N#Cc1cccc(NC(=O)OCCN2C(=O)CCC23CCC(c2ccc(Cl)cc2)CC3)c1 (stereo not drawn),/,/,.,.,/,.
CS(=O)(=O)Nc1ccccc1C(=O)NCc1ccccc1Cl,.,.,.,.,60.7,.
CC(C)C[C@H](NC(=O)c1ccc(Cl)cc1Cl)C(=O)N1CCC[C@H]1C(=O)NCc1ccccc1,/,/,.,.,/,.
Cc1ccc(S(=O)(=O)N2CCN(C(=O)c3ccccn3)CC2)cc1,.,.,.,.,.,.
Cc1cccc(NC(=O)C2CCN(c3nnc(-n4cccc4)s3)CC2)c1C,/,/,.,.,/,.
CCCCCOc1ccc(Br)cc1CSC(=N)N,.,35,.,.,.,.
SMILES,CRFR2-BP ag,NRP1-CendR mod,DDE Tn6 FP inh,proKLK7 act,CRFR2-BP antag,DDE Tn7 FP inh
COc1ccc(S(=O)(=O)NC(C)C(=O)NC2CC2)cc1C (stereo not drawn),.,28,.,.,.,.
O=C(c1ccc2c(c1)OCO2)C1CCCN(Cc2cc(F)ccc2-n2cccn2)C1 (stereo not drawn),56,.,.,.,.,.
CN(C)c1ccc(/C=C2\Oc3ccc(C#Cc4cccc(N)c4)cc3C2=O)cc1,80.4,.,/,/,.,/
O=S(=O)(Nc1ccc2c(c1)CCC2)c1cccs1,.,.,.,.,52.2,.
OCCN1CCN(c2nc3ccccc3nc2-c2ccccc2)CC1,.,.,.,.,.,.
CCOC(=O)C[C@H]1c2ccc(C(F)(F)F)cc2S(=O)(=O)N1C1CCCC1,.,.,.,.,.,.
Cc1ccc(S(=O)(=O)N2[C@@H](c3ccc(Cl)cc3)C(C(=O)OC(C)(C)C)=CC[C@H]2c2ccc(Cl)c(Cl)c2)cc1,/,30,.,.,/,.
CCCCNS(=O)(=O)CC1NCc2ccc(C)cc21 (stereo not drawn),/,/,.,.,/,.
CC(C)c1cc(NC(=O)c2ccccc2)cc(C(C)C)c1O,.,.,.,.,82,.
COc1cc2c(cc1[N+](=O)[O-])-c1ccccc1C2,87,.,.,.,.,.
C=CCN1C(=O)c2cccc3c(N4CCCCC4)ccc(c23)C1=O,255.5,.,.,.,.,.
CC(COc1cc(F)cc(F)c1)CN1CCC(C(O)(c2ccccc2)c2ccccc2)CC1 (stereo not drawn),/,/,.,.,/,.
O=C(CSc1nc2ccccc2nc1N1CCOCC1)N1CCN(c2cccc(C(F)(F)F)c2)CC1,/,/,.,.,/,.
CCOC(=O)c1c(NC(=O)c2c(Br)cnn2C)c(C#N)nn1-c1ccccc1,.,.,.,.,67.3,.
COc1ccc(C2c3sc(=O)[nH]c3SCC2C(N)=O)cc1 (stereo not drawn),.,.,.,.,.,.
CN1CCC(N(C)C(=O)c2ccc(Cl)c(S(=O)(=O)N(C)c3ccc(Cl)cc3)c2)CC1,.,33,.,.,.,.
Cc1ccc(S(=O)(=O)N2CCCC2C(=O)N2CCc3ccccc3C2)cc1C (stereo not drawn),/,/,.,.,/,.
CN(Cc1cn(CC2CCCCC2)nn1)S(=O)(=O)c1ccccc1Br,/,/,.,.,/,.
CCN1CCN(CCCNC(=O)c2cc3cc4ccc(OC)cc4nc3o2)CC1,.,.,/,/,.,/
Cc1ccc(S(=O)(=O)N2CCC(C)CC2)cc1[N+](=O)[O-],.,.,.,.,.,.
CCCCCCCCN1C(=O)[C@@H](CC(=O)NCc2cccs2)C[C@@]2(C(=O)OC)C1=C[C@H](COCc1ccccc1)O[C@@H]2C,/,/,.,.,/,.
COc1ccc(NC(=O)NCCCN2CCc3ccccc3C2)cc1,.,.,.,.,52,.
Cc1ccc(C=Nn2c(-c3n[nH]c4c3CCC4)n[nH]c2=S)o1,/,/,.,.,/,.
CCOc1ccccc1N1CCN(C(=O)c2ccncc2)CC1,.,43.2,.,.,.,.
Cc1ccc(C(=O)C=Cc2cccc(C)c2)cc1,.,.,.,.,59.5,.
COc1ccc(C2CC(=O)Oc3cc(OC)ccc32)cc1 (stereo not drawn),.,.,.,.,.,.
CC(C)N(C(=O)[C@H]1C[C@H](CC(=O)NCCC2=CCCCC2)C(=O)N2CCc3c([nH]c4ccc(Cl)cc34)[C@]12C)C(C)C,.,.,.,.,65,.
